Results on five compounds are retold here after PMC10287037 (European journal of medicinal chemistry, 2023).

In assay [1] the test system is tubulin (colchicine site). Put plainly: Inhibition of [3H]colchicine binding to tubulin. Particulars: 5 μM inhibitor; 0.5 μM tubulin, 5.0 μM [3H]colchicine.
The subject of assay [2] is PBL stimulated with PHA. Put plainly: Cytotoxicity in PHA-stimulated human PBLs. It counts as cell-based. The settings on record: 72 h, read-out: IC50 (compound concentration required to inhibit cell growth by 50%). Summed up: (§1)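 Healthy-donor human PBLs; non-adherent cells at 5×10^5 cells/mL in growth medium. Proliferating cultures received PHA; resting cultures used the same density without PHA. Graded compound concentrations from 10 mM DMSO stocks. Viability by MTT after 72 h incubation. IC50 is the concentration inhibiting cell growth by 50%.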

Assay [3] has as its system PBL not stimulated with PHA. Put plainly: Cytotoxicity in resting human PBLs. The assay is classed as cell-based. Particulars: 72 h, read-out: IC50 (compound concentration required to inhibit cell growth by 50%). Summed up: as §1
For assay [4], the system named is colon cancer subpanel. The assay can be described thus: NCI five-dose screening, colon cancer subpanel. The assay is classed as cell-based, human. Particulars: for GI50: Homo sapiens. Put shortly: (§2)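 Run by NCI. Prescreen at 10^-5 M across 60 human lines from nine tumour types: leukemia, NSCLC, colon, CNS, melanoma, ovarian, renal, prostate, breast. GI50 is the concentration inhibiting cell growth by 50%. MG_MID is the arithmetic mean GI50 over tested lines; where 50% inhibition was not reached, the highest tested concentration was used.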

Assay [5] deals with leukemia cell lines. The assay can be described thus: NCI five-dose screening, leukemia subpanel. It counts as cell-based, human. The settings on record: for GI50: Homo sapiens, read-out: GI50 values (range over subpanel). Summed up: as §2
The subject of assay [6] is A549, CCRF-CEM and VL51 cells. Put plainly: Apoptosis assay. The assay is classed as cell-based, human. Particulars: 48 h incubation; annexin-V/PI. Summed up: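 A549, CCRF-CEM and VL51 cultured at 37 °C, 5% CO2; lymphoma line in RPMI-1640 with 20% FBS, pen-strep-neomycin and 1% L-glutamine. Test compound from 10 mM DMSO stock, several concentrations, 48 h. Annexin-V Fluos kit per manufacturer: annexin-V-FITC (FL1) and PI (FL3) by flow cytometry. Apoptotic % = annexin-V+ plus annexin-V/PI double-positive cells; mean ± S.E.M., three independent experiments.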

Assay [7] deals with non-Hodgkin lymphoma (NHL) cells HBL1, SU-DHL-10, MINO, VL51. Put plainly: MTT cell proliferation assay, panel of four NHL cell lines. Particulars: for reduction in the percentage of cellular proliferation: 1 μM, 72 h incubation, towards each cell line. The assay is classed as cell-based, human.
Assay [8] has as its system VL51 (marginal zone lymphoma, MZL) cells. The assay can be described thus: MTT cell proliferation assay, VL51. It counts as cell-based. Particulars: Homo sapiens, VL51, 72 h, bound stated. (In general: Tetrazolium assays rely on reduction of a dye to a coloured formazan, in cell work by metabolically active cells.)
The test system of assay [9] is VL51 cells. Put plainly: Mitochondrial membrane potential. The assay is classed as cell-based, human. Particulars: 24 h, 0.5 and 1.0 μM, VL51, JC-1. Summed up:
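VL51 lymphoma cells were grown in RPMI-1640 with 20% FBS, pen-strep-neomycin and 1% L-glutamine at 37 °C, 5% CO2. Cells were treated 24 h with test compound diluted from a 10 mM DMSO stock. They were then labelled with JC-1 and analysed by flow cytometry in the FL1 and FL2 channels.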

The subject of assay [10] is tubulin. Put plainly: Inhibition of tubulin assembly. The assay is classed as biochemical. The settings on record: compared with 3d / CA-4.
Assay [11] concerns renal cancer subpanel. The assay can be described thus: NCI five-dose screening, renal cancer subpanel. It counts as cell-based. The settings on record: Homo sapiens, TK-10, read-out: GI50 (range over subpanel). Summed up: as §2
For assay [12], the system named is prostate cell lines. Put plainly: NCI five-dose screening, prostate subpanel. The assay is classed as cell-based. The settings on record: Homo sapiens, read-out: GI50 values (range over subpanel). Summed up:
as §2

Assay [13] deals with VL51 cells. Put plainly: p-histone H3 staining of mitotic cells by flow cytometry. The assay is classed as cell-based, human. The settings on record: 24 h. Put shortly:
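VL51 lymphoma cells in RPMI-1640 with 20% FBS, penicillin-streptomycin-neomycin and 1% L-glutamine at 37 °C, 5% CO2. Seeded at 2.0×10^5 per well in 6-well plates, then treated 24 h at indicated concentrations. Harvested by centrifugation, fixed in 70% ice-cold ethanol, stained with anti-phospho-histone H3 antibody plus PI, and analysed by flow cytometry as % p-H3-positive (mitotic) cells.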
Background: Flow cytometry measures light scatter and fluorescence of single cells or particles in a stream.

Like-named read-outs stand apart in the source and are kept apart here.

With `COc1ccc(/C=C\c2cc(OC)c(OC)c(OC)c2)cc1O` [CA-4, combretastatin A-4], the “Inhibition of colchicine binding % Inhibition ± SD” value in assay [1] is listed as 98 ± 2%.

Regarding `COc1ccc(Cn2cc3c(c2-c2cc(OC)c(OC)c(OC)c2)CCCc2cnoc2-3)cc1` [3u, 8-(4-Methoxybenzyl)-7-(3,4,5-trimethoxyphenyl)-4,5,6,8-tetrahydropyrrolo[3’,4’:3,4]cyclohepta[1,2-d][1,2]oxazole], the IC50 was > 10000 nM in assay [2], > 10000 nM in assay [3] and < 500 nM in assay [8]. In addition, the values for the GI50 in assay [4] (read-out: GI50 values (range over subpanel)) and in assay [5] were 390 to 1610 nM and 350 to 1560 nM, respectively. Moreover, the “calculated MG_MID for subpanel” value in assay [4] (colon cancer subpanel) was 0.88 µM; in assay [5] (leukemia subpanel), 0.65 µM. In addition, the induction of apoptosis result in assay [6] is listed as “massive apoptosis in a dose-dependent manner”. Moreover, in [7], the “reduction in the percentage of cellular proliferation” value is “higher than 50%”. For the same compound, the “depolarization of the mitochondrial membrane” value (“depolarization” below) in [9] is reported as “depolarization was extensive”.

For the compound `COc1ccc(Cn2cc3c(c2-c2ccc(OC)cc2)CCCc2cnoc2-3)cc1` [3p, 8-(4-Methoxybenzyl)-7-(4-methoxyphenyl)-4,5,6,8-tetrahydropyrrolo[3’,4’:3,4]cyclohepta[1,2-d][1,2]oxazole], the “fold less active on tubulin assembly” value in assay [10] is recorded as “about 4 fold”.

In the case of `COc1ccc(Cn2cc3c(c2-c2cc(OC)c(OC)c(OC)c2)CCCc2cnoc2-3)cc1N` [3z, 2-Methoxy-5-((7-(3,4,5-trimethoxyphenyl)-5,6-dihydropyrrolo[3’,4’:3,4]cyclohepta[1,2-d]isoxazol-8(4H)-yl)methyl)aniline], the IC50 in assay [2] is > 10000 nM; in [3], > 10000 nM; in assay [7] (Homo sapiens, 72 h, read-out: IC50 values (range over all four NHL cell lines)), 100 to 500 nM; in assay [8], < 500 nM. Also, the 50% growth inhibitory concentration (GI50) in [11] is 360 to 840 nM; in assay [12], 430 to 840 nM; in assay [4] (HCC 2998, read-out: GI50 (range over subpanel)), 380 to 560 nM; in [5], 300 to 650 nM. In assay [6], the induction of apoptosis entry is recorded as “massive apoptosis in a dose-dependent manner”. Moreover, the “reduction in the percentage of cellular proliferation” value in assay [7] is “higher than 50%”. Besides, the “depolarization” value in [9] was “depolarization was extensive”.

`COc1ccc(Cn2cc3c(c2-c2ccccc2)CCCc2cnoc2-3)cc1` [3d, 8-(4-Methoxybenzyl)-7-phenyl-4,5,6,8-tetrahydropyrrolo[3’,4’:3,4]cyclohepta[1,2-d][1,2]oxazole]: the IC50 in assay [2] and in assay [3] was > 10000 nM in each case. Moreover, the induction of apoptosis result in [6] is “induced apoptosis to a lesser extent”. The “increase of mitotic cells (p-histone H3 positive)” value in [13] is “did not observe a significant increase of mitotic cells”. In addition, in assay [9], the “depolarization” value is recorded as “slight depolarization of the mitochondrial membrane”.

A word on the GI50: it is the concentration that inhibits growth by half.
